According to ChEMBL document CHEMBL4346672, “Antimicrobial and KPC/AmpC inhibitory activity of functionalized benzosiloxaboroles” (Eur J Med Chem, 2019):
In brackets after ≈: the same amount, converted by molar mass. Activity calls are given as the source filed them. No cut-off for these calls is given here.

System: Meyerozyma guilliermondii
Assay: Antifungal activity against Candida guilliermondii IBA 155 assessed as decrease in fungal cell growth at 0.78 to 12.5 mg/L incubated for 24 hrs by CLSI broth dilution method
Format: functional
Conditions: IBA 155, 24 h
Summary of the method: (§1)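 Yeast broth dilution in RPMI 1640 with 2% glucose, compounds in DMSO. Yeasts pre-grown on Sabouraud dextrose agar. Growth read after 35 °C, 24 h.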
Compound `C[Si]1(C)OB(O)c2cc3c(c(F)c21)COB3O` has an MIC of 400 µg/mL (≈ 1590 µM).

System: Bordetella bronchiseptica
Assay: Antibacterial activity against Bordetella bronchiseptica ATCC 4617 assessed as diameter of zone inhibition measured after 18 hrs by CLSI disc diffusion method
Format: functional
Conditions: not given
Summary of the method: (§2)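 Disc diffusion on Mueller-Hinton II agar. Compounds dissolved in DMSO. Strains stored at -80 °C and subcultured twice on tryptic soy agar before testing. Inhibition zones read after 35 °C, 18 h.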
With `C[Si]1(C)OB(O)c2cc3c(c(F)c21)COB3O` the “diameter of the inhibition zone (DIZ)” value was 13 mm.

System: Meyerozyma guilliermondii
Assay: Antifungal activity against Candida guilliermondii IBA 155 assessed as diameter of zone inhibition incubated for 24 hrs by CLSI disc diffusion method
Format: functional
Conditions: not given
Summary of the method: (§3)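 Yeast disc diffusion on Mueller-Hinton agar supplemented with 2% glucose and 0.5 mg/L methylene blue. Compounds in DMSO. Yeasts subcultured on Sabouraud dextrose agar before testing. Zones read after 35 °C, 24 h.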
For `C[Si]1(C)OB(O)c2cc3c(c(F)c21)COB3O`, the “diameter of the inhibition zone (DIZ)” value was “inactive”.

System: Enterococcus faecalis
Assay: Antibacterial activity against Enterococcus faecalis ATCC 29212 measured after 18 hrs by CLSI broth dilution method
Format: functional
Conditions: ATCC 29212, 18 h
Summary of the method: (§4)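 Broth MIC in Mueller-Hinton II broth following CLSI, compounds dissolved in DMSO. Strains subcultured twice on tryptic soy agar before testing. Growth read after 35 °C, 18 h.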
Work on `C[Si]1(C)OB(O)c2cc3c(c(F)c21)COB3O` yielded an MIC of 100 µg/mL (≈ 397 µM).

System: Candida albicans
Assay: Antifungal activity against Candida albicans ATCC 90028 assessed as diameter of zone inhibition incubated for 24 hrs by CLSI disc diffusion method
Format: functional
Conditions: not given
Summary of the method: as §3
In the case of `C[Si]1(C)OB(O)c2cc3c(c(F)c21)COB3O`, the “diameter of the inhibition zone (DIZ)” value is reported as “inactive”.

System: Candida tropicalis
Assay: Antifungal activity against Candida tropicalis IBA 171 assessed as diameter of zone inhibition incubated for 24 hrs by CLSI disc diffusion method
Format: functional
Conditions: not given
Summary of the method: as §3
With `C[Si]1(C)OB(O)c2cc3c(c(F)c21)COB3O` the “diameter of the inhibition zone (DIZ)” value was “inactive”.

System: Staphylococcus aureus
Assay: Antibacterial activity against Staphylococcus aureus ATCC 6538P measured after 18 hrs by CLSI broth dilution method
Format: functional
Conditions: not given
Summary of the method: as §4
In the case of `C[Si]1(C)OB(O)c2cc3c(c(F)c21)COB3O`, the MIC is reported as 3.12 µg/mL (≈ 12.4 µM).

System: Klebsiella pneumoniae
Assay: Antibacterial activity against Klebsiella pneumoniae ATCC 13883 measured after 18 hrs by CLSI broth dilution method
Format: functional
Conditions: ATCC 13883, 18 h
Summary of the method: as §4
For `C[Si]1(C)OB(O)c2cc3c(c(F)c21)COB3O`, the MIC was over 400 µg/mL.

System: Enterococcus faecalis
Assay: Antibacterial activity against Enterococcus faecalis ATCC 29212 assessed as diameter of zone inhibition measured after 18 hrs by CLSI disc diffusion method
Format: functional
Conditions: not given
Summary of the method: as §2
For `C[Si]1(C)OB(O)c2cc3c(c(F)c21)COB3O`, the “diameter of the inhibition zone (DIZ)” value was 18 mm.

System: Burkholderia cepacia
Assay: Antibacterial activity against Burkholderia cepacia ATCC 25416 measured after 18 hrs by CLSI broth dilution method
Format: functional
Conditions: ATCC 25416, 18 h
Summary of the method: as §4
`C[Si]1(C)OB(O)c2cc3c(c(F)c21)COB3O` gave an MIC of over 400 µg/mL.

System: Enterococcus faecium
Assay: Antibacterial activity against Enterococcus faecium ATCC 6057 assessed as diameter of zone inhibition measured after 18 hrs by CLSI disc diffusion method
Format: functional
Conditions: not given
Summary of the method: as §2
For `C[Si]1(C)OB(O)c2cc3c(c(F)c21)COB3O`, the “diameter of the inhibition zone (DIZ)” value was 16 mm.

System: Candida parapsilosis
Assay: Antifungal activity against Candida parapsilosis ATCC 22019 assessed as diameter of zone inhibition incubated for 24 hrs by CLSI disc diffusion method
Format: functional
Conditions: not given
Summary of the method: as §3
For `C[Si]1(C)OB(O)c2cc3c(c(F)c21)COB3O`, the “diameter of the inhibition zone (DIZ)” value was “inactive”.

System: Escherichia coli
Assay: Antibacterial activity against Escherichia coli ATCC 25922 assessed as fold reduction of MIC in presence of efflux pump inhibitor PAbetaN incubated for 18 hrs by CLSI broth microdilution method
Format: functional
Conditions: not given
Summary of the method: (§5)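 MICs determined with and without PAβN at 50 mg/L in Mueller-Hinton broth containing 1 mM MgSO₄. 2-fold serial dilutions per CLSI. Fold change taken from the paired MICs after 35 °C, 18 h.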
For `C[Si]1(C)OB(O)c2cc3c(c(F)c21)COB3O`, the “fold change (FC)” value was 16.

System: Serratia marcescens
Conditions: ATCC 13880
In the case of `C[Si]1(C)OB(O)c2cc3c(c(F)c21)COB3O`, the DIZ is reported as “inactive”.

System: Serratia marcescens
Assay: Antibacterial activity against Serratia marcescens ATCC 13880 measured after 18 hrs by CLSI broth dilution method
Format: functional
Conditions: ATCC 13880, 18 h
Summary of the method: as §4
In the case of `C[Si]1(C)OB(O)c2cc3c(c(F)c21)COB3O`, the MIC is reported as over 400 µg/mL.

System: Enterococcus faecium
Assay: Antibacterial activity against Enterococcus faecium ATCC 6057 measured after 18 hrs by CLSI broth dilution method
Format: functional
Conditions: ATCC 6057, 18 h
Summary of the method: as §4
In the case of `C[Si]1(C)OB(O)c2cc3c(c(F)c21)COB3O`, the MIC is reported as 50 µg/mL (≈ 198 µM).

System: Burkholderia cepacia
Assay: Antibacterial activity against Burkholderia cepacia ATCC 25416 assessed as diameter of zone inhibition measured after 18 hrs by CLSI disc diffusion method
Format: functional
Conditions: not given
Summary of the method: as §2
In the case of `C[Si]1(C)OB(O)c2cc3c(c(F)c21)COB3O`, the “diameter of the inhibition zone (DIZ)” value is reported as “inactive”.

System: Acinetobacter baumannii
Assay: Antibacterial activity against Acinetobacter baumannii ATCC 19606 assessed as diameter of zone inhibition measured after 18 hrs by CLSI disc diffusion method
Format: functional
Conditions: not given
Summary of the method: as §2
For `C[Si]1(C)OB(O)c2cc3c(c(F)c21)COB3O`, the “diameter of the inhibition zone (DIZ)” value was “inactive”.

System: Pseudomonas aeruginosa
Assay: Antibacterial activity against Pseudomonas aeruginosa ATCC 27853 measured after 18 hrs by CLSI broth dilution method
Format: functional
Conditions: ATCC 27853, 18 h
Summary of the method: as §4
`C[Si]1(C)OB(O)c2cc3c(c(F)c21)COB3O` gave an MIC of over 400 µg/mL.

System: Enterobacter cloacae
Assay: Antibacterial activity against Enterobacter cloacae DSM 6234 measured after 18 hrs by CLSI broth dilution method
Format: functional
Conditions: DSM 6234, 18 h
Summary of the method: as §4
With `C[Si]1(C)OB(O)c2cc3c(c(F)c21)COB3O` the MIC was over 400 µg/mL.

System: Proteus mirabilis
Assay: Antibacterial activity against Proteus mirabilis ATCC 12453 assessed as fold reduction of MIC in presence of efflux pump inhibitor PAbetaN incubated for 18 hrs by broth microdilution method
Format: functional
Conditions: not given
Summary of the method: as §5
For `C[Si]1(C)OB(O)c2cc3c(c(F)c21)COB3O`, the “fold change (FC)” value was 8.

System: Bordetella bronchiseptica
Assay: Antibacterial activity against Bordetella bronchiseptica ATCC 4617 measured after 18 hrs by CLSI broth dilution method
Format: functional
Conditions: ATCC 4617, 18 h
Summary of the method: as §4
For `C[Si]1(C)OB(O)c2cc3c(c(F)c21)COB3O`, the MIC was 200 µg/mL (≈ 794 µM).

System: Bacillus subtilis
Assay: Antibacterial activity against Bacillus subtilis ATCC 6633 assessed as diameter of zone inhibition measured after 18 hrs by CLSI disc diffusion method
Format: functional
Conditions: not given
Summary of the method: as §2
With `C[Si]1(C)OB(O)c2cc3c(c(F)c21)COB3O` the “diameter of the inhibition zone (DIZ)” value was 29 mm.

System: Proteus mirabilis
Assay: Antibacterial activity against Proteus mirabilis ATCC 12453 assessed as diameter of zone inhibition measured after 18 hrs by CLSI disc diffusion method
Format: functional
Conditions: not given
Summary of the method: as §2
In the case of `C[Si]1(C)OB(O)c2cc3c(c(F)c21)COB3O`, the “diameter of the inhibition zone (DIZ)” value is reported as “inactive”.

System: Klebsiella pneumoniae
Assay: Antibacterial activity against Klebsiella pneumoniae ATCC 13883 assessed as fold reduction of MIC in presence of efflux pump inhibitor PAbetaN incubated for 18 hrs by broth microdilution method
Format: functional
Conditions: not given
Summary of the method: as §5
For `C[Si]1(C)OB(O)c2cc3c(c(F)c21)COB3O`, the “fold change (FC)” value was 32.

System: Candida parapsilosis
Assay: Antifungal activity against Candida parapsilosis ATCC 22019 assessed as decrease in fungal cell growth at 0.78 to 12.5 mg/L incubated for 24 hrs by CLSI broth dilution method
Format: functional
Conditions: Lodderomyces parapsilosis, ATCC 22019, 24 h
Summary of the method: as §1
Compound `C[Si]1(C)OB(O)c2cc3c(c(F)c21)COB3O` has an MIC of 50 µg/mL (≈ 198 µM).

System: not listed separately
Assay: Dissociation constant, pKa1 of compound in 0.1 M NaOH by potentiometric analysis
Format: physicochemical
Conditions: not given
For `C[Si]1(C)OB(O)c2cc3c(c(F)c21)COB3O`, the pKa was 6.3.

System: Staphylococcus aureus
Assay: Antibacterial activity against Staphylococcus aureus ATCC 6538P assessed as diameter of zone inhibition measured after 18 hrs by CLSI disc diffusion method
Format: functional
Conditions: not given
Summary of the method: as §2
In the case of `C[Si]1(C)OB(O)c2cc3c(c(F)c21)COB3O`, the “diameter of the inhibition zone (DIZ)” value is reported as 20 mm.

System: Escherichia coli
Assay: Antibacterial activity against Escherichia coli ATCC 25922 assessed as diameter of zone inhibition measured after 18 hrs by CLSI disc diffusion method
Format: functional
Conditions: not given
Summary of the method: as §2
In the case of `C[Si]1(C)OB(O)c2cc3c(c(F)c21)COB3O`, the “diameter of the inhibition zone (DIZ)” value is reported as “inactive”.

System: Stenotrophomonas maltophilia
Assay: Antibacterial activity against Stenotrophomonas maltophilia ATCC 13637 assessed as fold reduction of MIC in presence of efflux pump inhibitor PAbetaN incubated for 18 hrs by broth microdilution method
Format: functional
Conditions: not given
Summary of the method: as §5
For `C[Si]1(C)OB(O)c2cc3c(c(F)c21)COB3O`, the “fold change (FC)” value was 16.

System: Klebsiella pneumoniae
Conditions: ATCC 13883
In the case of `C[Si]1(C)OB(O)c2cc3c(c(F)c21)COB3O`, the DIZ is reported as “inactive”.

System: Acinetobacter baumannii
Assay: Antibacterial activity against Acinetobacter baumannii ATCC 19606 measured after 18 hrs by CLSI broth dilution method
Format: functional
Conditions: ATCC 19606, 18 h
Summary of the method: as §4
`C[Si]1(C)OB(O)c2cc3c(c(F)c21)COB3O` showed an MIC of over 400 µg/mL.

System: Stenotrophomonas maltophilia
Assay: Antibacterial activity against Stenotrophomonas maltophilia ATCC 13637 measured after 18 hrs by CLSI broth dilution method
Format: functional
Conditions: ATCC 13637, 18 h
Summary of the method: as §4
`C[Si]1(C)OB(O)c2cc3c(c(F)c21)COB3O` gave an MIC of 200 µg/mL (≈ 794 µM).

System: Pichia kudriavzevii
Assay: Antifungal activity against Candida krusei ATCC 6258 assessed as diameter of zone inhibition incubated for 24 hrs by CLSI disc diffusion method
Format: functional
Conditions: not given
Summary of the method: as §3
With `C[Si]1(C)OB(O)c2cc3c(c(F)c21)COB3O` the “diameter of the inhibition zone (DIZ)” value was “inactive”.

System: Proteus mirabilis
Assay: Antibacterial activity against Proteus mirabilis ATCC 12453 measured after 18 hrs by CLSI broth dilution method
Format: functional
Conditions: ATCC 12453, 18 h
Summary of the method: as §4
`C[Si]1(C)OB(O)c2cc3c(c(F)c21)COB3O` gave an MIC of over 400 µg/mL.

System: Staphylococcus epidermidis
Assay: Antibacterial activity against Staphylococcus epidermidis ATCC 12228 assessed as diameter of zone inhibition measured after 18 hrs by CLSI disc diffusion method
Format: functional
Conditions: not given
Summary of the method: as §2
In the case of `C[Si]1(C)OB(O)c2cc3c(c(F)c21)COB3O`, the “diameter of the inhibition zone (DIZ)” value is reported as 34 mm.
